Laboratory results: ChEMBL document CHEMBL1124175, “Stereoisomers of allenic amines as inactivators of monoamine oxidase type B. Stereochemical probes of the active site” (J Med Chem, 1988)
pKi: −log10 of the molar value.

Experiments:
[1] = molecular target: T1, Amine oxidase [flavin-containing] B (Bos taurus, UniProt P56560); assay: Inhibitory activity against Monoamine Oxidase B of Bovine liver in competitive inhibition assay at 25 degree C (pH=7.4)
T1 sequence (P56560 whole entry): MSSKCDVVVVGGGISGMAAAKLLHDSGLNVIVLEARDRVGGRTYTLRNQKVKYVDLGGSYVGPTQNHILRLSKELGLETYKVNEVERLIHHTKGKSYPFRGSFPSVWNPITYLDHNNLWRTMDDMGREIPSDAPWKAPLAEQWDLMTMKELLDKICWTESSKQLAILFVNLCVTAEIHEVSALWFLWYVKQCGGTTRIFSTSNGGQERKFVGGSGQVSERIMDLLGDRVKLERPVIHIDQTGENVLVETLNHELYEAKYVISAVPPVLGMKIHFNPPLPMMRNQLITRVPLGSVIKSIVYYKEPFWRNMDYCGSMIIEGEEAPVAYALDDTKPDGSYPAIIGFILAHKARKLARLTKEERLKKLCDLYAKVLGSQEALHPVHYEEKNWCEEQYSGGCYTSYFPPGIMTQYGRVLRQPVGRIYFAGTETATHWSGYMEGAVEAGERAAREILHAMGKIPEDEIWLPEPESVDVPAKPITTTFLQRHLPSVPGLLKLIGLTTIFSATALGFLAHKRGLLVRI

[2] = molecular target: T2, Amine oxidase [flavin-containing] B (Rattus norvegicus, UniProt P19643); assay: Competitive inhibition of Rat liver Monoamine Oxidase B at 37 degree C (pH= 7.4)
T2 sequence (P19643 whole entry): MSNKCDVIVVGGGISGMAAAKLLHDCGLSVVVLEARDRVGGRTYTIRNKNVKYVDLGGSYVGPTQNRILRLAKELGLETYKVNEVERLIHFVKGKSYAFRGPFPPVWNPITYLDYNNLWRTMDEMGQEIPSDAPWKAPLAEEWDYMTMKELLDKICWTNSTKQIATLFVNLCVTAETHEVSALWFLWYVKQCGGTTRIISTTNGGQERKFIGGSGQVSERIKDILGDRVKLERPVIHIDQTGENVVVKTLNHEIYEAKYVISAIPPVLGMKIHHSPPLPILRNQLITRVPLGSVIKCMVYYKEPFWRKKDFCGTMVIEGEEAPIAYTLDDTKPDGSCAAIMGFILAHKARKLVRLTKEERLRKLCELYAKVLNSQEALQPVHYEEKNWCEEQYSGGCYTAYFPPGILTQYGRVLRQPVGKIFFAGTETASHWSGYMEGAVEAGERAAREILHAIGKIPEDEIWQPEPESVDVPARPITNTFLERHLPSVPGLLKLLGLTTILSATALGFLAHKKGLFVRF

[3] = molecular target: T1, Amine oxidase [flavin-containing] B; assay: In vitro inhibition of bovine monoamine oxidase B.
Method in brief: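 Beef liver mitochondrial MAO was purified and assayed spectrophotometrically in 67 mM potassium phosphate, pH 7.2, at 25 °C. MAO (0.002 unit) was run with benzylamine hydrochloride (100, 200, 300 or 400 µM) and inhibitor at various concentrations. Initial rates of benzaldehyde formation were read at 250 nm, four replicates per combination, and competitive Ki was fitted from the initial rates.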

Bos taurus = species: Bos taurus; assay: Competitive inhibition of Bovine liver MAO-B at […]; type: functional
[4] = molecular target: T1, Amine oxidase [flavin-containing] B; assay: Kinetic parameter for the time dependent inhibition of Bovine liver Monoamine Oxidase B at 25 degrees C (pH= 7.4).; conditions: cattle; for kinact: read-out: k2 (converted)
Method in brief: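 Purified beef liver mitochondrial MAO (0.02 unit) was preincubated at 25 °C in 50 mM potassium phosphate, pH 7.4, with allenic amine (1 µM-10 mM). Aliquots taken over time were assayed in duplicate for residual activity against benzylamine at 250 nm. kobsd came from nonlinear fit to E = E0 exp(-kobsd t) + E∞, and k2 and Ki by Kitz-Wilson analysis. For slow inactivators, k2 came from kobsd at one concentration plus a separately measured competitive Ki.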

[5] = molecular target: T2, Amine oxidase [flavin-containing] B; assay: Competitive inhibition of Rat liver Monoamine Oxidase B at 30 degree C (pH= 7.2)

Structure (SMILES) | pKi [1] | pKi [3] | k2 [4] | other results
CN[C@H](C)c1ccccc1 | 3.20 | – | – | –
CN[C@@H](C)c1ccccc1 | 2.80 | – | – | –
CN[C@H](C)Cc1ccccc1 | 3.10 | – | – | pKi [2]: 3.26
C[C@@H](N)c1ccccc1 | – | 3.72 | – | –
C[C@H](N)c1ccccc1 | 3.28 | – | – | pKi (Bos taurus): 3.82
CN[C@@H]1CCCc2ccccc21 | 4.92 | – | – | –
CN[C@H]1CCCc2ccccc21 | 5.85 | – | – | –
CC=C=CCN(C)[C@@H](C)c1ccccc1 (mixture of isomers) | – | 2.59 | 0.012 min⁻¹ | –
CC=C=CCN(C)[C@H]1CCCc2ccccc21 (mixture of isomers) | – | 3.82 | 0.012 min⁻¹ | –
CC=C=CCN(C)[C@@H]1CCCc2ccccc21 (mixture of isomers) | – | 3.60 | 0.13 min⁻¹ | –
CC=C=CCN(C)C[C@H](C)c1ccccc1 (mixture of isomers) | – | 3.74 | – | kinact [4]: 0.00015 s⁻¹
CC=C=CCN(C)C[C@@H](C)c1ccccc1 (mixture of isomers) | – | 3.16 | – | kinact [4]: 0.000117 s⁻¹
CC=C=CCN(C)[C@H](C)c1ccccc1 (mixture of isomers) | – | 2.74 | – | kinact [4]: 0.00733 s⁻¹
CC=C=CCN(C)[C@@H](C)c1ccccc1 (stereo in doubt) | – | 2.96 | – | kinact [4]: 0.000117 s⁻¹
CC=C=CCN(C)[C@H]1CCCc2ccccc21 (stereo in doubt) | – | 3.82 | 0.0006 min⁻¹ | –
CC=C=CCN(C)[C@@H]1CCCc2ccccc21 (stereo in doubt) | – | 3.70 | 0.8 min⁻¹ | –
CC=C=CCN(C)[C@H](C)c1ccccc1 (stereo in doubt) | – | 3.14 | 0.61 min⁻¹ | –
CC=C=CCN(C)C (stereo in doubt; 1 (R)) | – | 4.23 | – | kinact [4]: 0.00367 s⁻¹
CC=C=CCN(C)C (stereo in doubt; 1 (S)) | – | 4.00 | 0.29 min⁻¹ | –
CC=C=CCN(C)Cc1ccccc1.O=C(O)C(=O)O (stereo in doubt; 2 (R)) | – | 3.70 | 1 min⁻¹ | –
CC=C=CCN(C)Cc1ccccc1.O=C(O)C(=O)O (stereo in doubt; 2 (S)) | – | 3.09 | 0.16 min⁻¹ | –
CC=C=CCN(C)CCc1ccccc1 (stereo in doubt; 4 (R)) | – | 3.37 | 0.99 min⁻¹ | –
CC=C=CCN(C)CCc1ccccc1 (stereo in doubt; 4 (S)) | – | 3.19 | 0.13 min⁻¹ | –
C[C@H](N)Cc1ccccc1 [DEXTROAMPHETAMINE] | 3.52 | – | – | pKi [2]: 3.80; pKi [5]: 3.24
C[C@@H](N)Cc1ccccc1 [LEVAMFETAMINE] | 3.42 | – | – | pKi [2]: 3.74; pKi [5]: 3.12
CN[C@@H](C)Cc1ccccc1 [METHAMPHETAMINE] | 3.26 | – | – | pKi [2]: 3.57
